Data as given in ChEMBL document CHEMBL1121898, “Potential antiestrogens. Synthesis and evaluation of mammary tumor inhibiting activity of 1,2-dialkyl-1,2-bis(3'-hydroxyphenyl)ethanes” (1981).
Calls of active or inactive are those of the source. The rule behind the calls is not given here.

Experiments:
[1] = target: T1, Estrogen receptor (Mus musculus) (UniProt O08537+P19785); test: Antiestrogenic activity in uterotrophic test in mice at 100 ug; assay type: functional
How it was run: (§1)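 Immature female NMRI mice, 20 days old (14.5 ± 1.2 g), randomly grouped 10 per group. Each received a daily sc injection for 3 days of 0.1 mL olive oil solution containing test compound, together with estrone to stimulate uterine growth. Uteri were removed 24 h after the last injection and weighed. Results are reported as % inhibition of the estrone-stimulated uterine weight gain, mean ± SD.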

[2] = target: T1, Estrogen receptor (Mus musculus); test: Inhibitory activity in mouse uterine weight test at 0.1 ug; assay type: functional
How it was run: (§2)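 Antiuterotrophic (Dorfman) assay in immature 20-day-old female NMRI mice, groups of 10. Uterine growth was stimulated with estrone (0.1 μg) and the test compound was given alongside it, sc daily for 3 days in 0.1 mL olive oil. Uteri were taken 24 h after the last dose. Uterine weight is reported as means ± SD and inhibition as % of the estrone-stimulated response.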

[3] = test system: Estrogen receptor (Bos taurus); test: Displacement of [3H]estradiol from calf estrogen receptor
[4] = target: T1, Estrogen receptor (Mus musculus); test: Inhibitory activity in mouse uterine weight test at 1000 ug; assay type: functional; how it was run: as §2
[5] = target: T1, Estrogen receptor (Mus musculus); test: Inhibitory activity in mouse uterine weight test at 100 ug; assay type: functional; how it was run: as §2
[6] = target: T1, Estrogen receptor (Mus musculus); test: Antiestrogenic activity in uterotrophic test in mice at 1000 ug; assay type: functional; how it was run: as §1
[7] = target: T1, Estrogen receptor (Mus musculus); test: Antiestrogenic activity in uterotrophic test in mice at 3.3 ug; assay type: functional; how it was run: as §1
[8] = target: T1, Estrogen receptor (Mus musculus); test: Antiestrogenic activity in uterotrophic test in mice at 0 ug; assay type: functional; how it was run: as §1
[9] = target: T1, Estrogen receptor (Mus musculus); test: Estrogenic activity in uterotrophic test in mice at 0 ug; assay type: functional
How it was run: (§3)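 Uterine growth stimulation in immature female NMRI mice, 20 days old (14.5 ± 1.2 g), 10 per group. Test compound in 0.1 mL olive oil was given sc daily for 3 days. Uteri were excised 24 h after the final injection and weighed. Effect is reported as mean ± SD.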

[10] = organism: Mus musculus; test: Vaginal cornification test in mice at 2.7 ug; predominant cellular component leucocytes (diestrus); assay type: functional, organism-based
[11] = target: T1, Estrogen receptor (Mus musculus); test: Inhibitory activity in mouse uterine weight test at 27 ug; assay type: functional; how it was run: as §2
[12] = organism: Mus musculus; test: Vaginal cornification test in mice at 0 ug; predominant cellular component leucocytes (diestrus); assay type: functional, organism-based
How it was run: (§4)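 Female NMRI mice (~15 g) were ovariectomized; castration was confirmed at 10 days by leucocyte smears. Mice were primed with estradiol 3-benzoate 0.2 μg, and only responders showing estrus were kept. Groups of three received sc test compound in 0.1 mL olive oil daily for 3 days. Saline vaginal smears were taken 6, 24, 30, 48 and 54 h after the last dose and scored by Allen-Doisy.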

[13] = target: T1, Estrogen receptor (Mus musculus); test: Antiestrogenic activity in uterotrophic test in mice at 27 ug; assay type: functional; how it was run: as §1
[14] = organism: Mus musculus; test: Predominant components of vaginal smear at a compound concentration of 240 ug was determined using vaginal cornification test; leucocytes (</= 50%), nucleated and cornified, nucleated cellscharacteristic of antiestrogens; assay type: functional, organism-based
[15] = target: T1, Estrogen receptor (Mus musculus); test: Inhibitory activity in mouse uterine weight test at 80 ug; assay type: functional
How it was run: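 Immature female NMRI mice, 20 days old (14.5 ± 1.2 g), in random groups of 10. They received sc injections daily for 3 days of 0.1 mL olive oil containing test compound, with estrone 0.1 μg given to stimulate uterine growth. Uteri were removed 24 h after the last injection and weighed (mean ± SD). Result is percent inhibition of the estrone-stimulated uterine weight gain.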

[16] = target: T1, Estrogen receptor (Mus musculus); test: Inhibitory activity in mouse uterine weight test at 5 ug; assay type: functional; how it was run: as §2
[17] = target: T1, Estrogen receptor (Mus musculus); test: Antiestrogenic activity in uterotrophic test in mice at 2.7 ug; assay type: functional; how it was run: as §1
[18] = target: T1, Estrogen receptor (Mus musculus); test: Estrogenic activity in uterotrophic test in mice at 20 ug; assay type: functional; how it was run: as §3
[19] = target: T1, Estrogen receptor (Mus musculus); test: Antiestrogenic activity in uterotrophic test in mice at 80 ug; assay type: functional; how it was run: as §1
[20] = target: T1, Estrogen receptor (Mus musculus); test: Estrogenic activity in uterotrophic test in mice at 533 ug; assay type: functional
How it was run: (§5)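 Immature (20-day-old) female NMRI mice, 14.5 ± 1.2 g, randomized into groups of 10. Given the test compound sc daily for 3 days in 0.1 mL olive oil. Uteri removed 24 h after the last injection; uterine weight taken as the read-out, means ± SD. Dose in μg.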

[21] = target: T1, Estrogen receptor (Mus musculus); test: Inhibitory activity in mouse uterine weight test at 240 ug; assay type: functional; how it was run: as §2
[22] = organism: Mus musculus; test: Vaginal cornification test in mice at 27 ug; predominant cellular component leucocytes (diestrus); assay type: functional, organism-based
[23] = target: T1, Estrogen receptor (Mus musculus); test: Estrogenic activity in uterotrophic test in mice at 2 ug; assay type: functional; how it was run: as §3
[24] = organism: Mus musculus; test: Predominant components of vaginal smear at a compound concentration of 80 ug was determined using vaginal cornification test; leucocytes (</= 50%), nucleated and cornified, nucleated cellscharacteristic of antiestrogens; assay type: functional, organism-based
[25] = target: T1, Estrogen receptor (Mus musculus); test: Estrogenic activity in uterotrophic test in mice at 60 ug; assay type: functional; how it was run: as §5
[26] = target: T1, Estrogen receptor (Mus musculus); test: Inhibitory activity in mouse uterine weight test at 2.7 ug; assay type: functional; how it was run: as §2
[27] = target: T1, Estrogen receptor (Mus musculus); test: Antiestrogenic activity in uterotrophic test in mice at 5 ug; assay type: functional; how it was run: as §1
[28] = target: T1, Estrogen receptor (Mus musculus); test: Antiestrogenic activity in uterotrophic test in mice at 240 ug; assay type: functional; how it was run: as §1
[29] = organism: Mus musculus; test: Vaginal cornification test in mice at 5 ug; predominant cellular component leucocytes (diestrus); assay type: functional, organism-based; how it was run: as §4
[30] = target: T1, Estrogen receptor (Mus musculus); test: Estrogenic activity in uterotrophic test in mice at 180 ug; assay type: functional; how it was run: as §3
[31] = test system: MCF7; test: Inhibition of estrogen receptor positive MCF-7 cell proliferation as percent treated/control cell number after 10 days at 10e-8 M; assay type: functional, Homo sapiens
How it was run: (§6)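 MCF-7 cells were grown in McCoy's 5a medium with fetal bovine serum stripped by DCC (0.5 h, 45 °C). Compounds were dissolved in ethanol (final ≤0.5%) and diluted in complete medium. Cells were seeded at 5×10^4 cells/plate. On day 10, three replicate plates per group were counted by Coulter counter, three counts per plate. Percent T/C = test/control. In a retest, compounds were given at 10^-7 M with 17β-estradiol at 10^-7 or 10^-8 M.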

[32] = test system: MCF7; test: Inhibition of estrogen receptor positive MCF-7 cell proliferation as percent treated/control cell number after 10 days at 10e-6 M; assay type: functional, Homo sapiens; how it was run: as §6
[33] = test system: MCF7; test: Inhibition of estrogen receptor positive MCF-7 cell proliferation as cell number after 10 days at 10e-6 M; assay type: functional, Homo sapiens; how it was run: as §6
[34] = test system: MCF7; test: Inhibition of estrogen receptor positive MCF-7 cell proliferation as cell number after 10 days at 10e-7 M; assay type: functional, Homo sapiens; how it was run: as §6
[35] = test system: MCF7; test: Inhibition of estrogen receptor positive MCF-7 cell proliferation as percent treated/control cell number after 10 days at 10e-7 M; assay type: functional, Homo sapiens; how it was run: as §6
[36] = test system: MCF7; test: Inhibition of estrogen receptor positive MCF-7 cell proliferation as cell number after 10 days at 10e-8 M; assay type: functional, Homo sapiens; how it was run: as §6
[37] = organism: Mus musculus; test: Vaginal cornification test in mice at 0.1 ug; cornified nonnucleated cells present (estrus); assay type: functional, organism-based

T1 sequence (O08537 whole entry, looked up): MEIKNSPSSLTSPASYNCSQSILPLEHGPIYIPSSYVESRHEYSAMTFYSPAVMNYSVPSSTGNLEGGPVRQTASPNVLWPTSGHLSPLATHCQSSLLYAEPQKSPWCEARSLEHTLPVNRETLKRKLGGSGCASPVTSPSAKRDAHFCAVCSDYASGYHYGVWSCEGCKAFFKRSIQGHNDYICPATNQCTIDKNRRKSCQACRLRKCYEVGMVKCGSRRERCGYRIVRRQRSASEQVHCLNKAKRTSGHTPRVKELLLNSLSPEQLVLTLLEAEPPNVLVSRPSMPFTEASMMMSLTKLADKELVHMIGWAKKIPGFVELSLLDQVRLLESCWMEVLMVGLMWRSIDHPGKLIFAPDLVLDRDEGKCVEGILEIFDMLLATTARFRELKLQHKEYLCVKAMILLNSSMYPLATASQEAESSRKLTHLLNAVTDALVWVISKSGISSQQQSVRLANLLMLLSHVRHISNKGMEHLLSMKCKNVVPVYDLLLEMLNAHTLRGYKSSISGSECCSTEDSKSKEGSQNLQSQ
T1 sequence (P19785 whole entry, looked up): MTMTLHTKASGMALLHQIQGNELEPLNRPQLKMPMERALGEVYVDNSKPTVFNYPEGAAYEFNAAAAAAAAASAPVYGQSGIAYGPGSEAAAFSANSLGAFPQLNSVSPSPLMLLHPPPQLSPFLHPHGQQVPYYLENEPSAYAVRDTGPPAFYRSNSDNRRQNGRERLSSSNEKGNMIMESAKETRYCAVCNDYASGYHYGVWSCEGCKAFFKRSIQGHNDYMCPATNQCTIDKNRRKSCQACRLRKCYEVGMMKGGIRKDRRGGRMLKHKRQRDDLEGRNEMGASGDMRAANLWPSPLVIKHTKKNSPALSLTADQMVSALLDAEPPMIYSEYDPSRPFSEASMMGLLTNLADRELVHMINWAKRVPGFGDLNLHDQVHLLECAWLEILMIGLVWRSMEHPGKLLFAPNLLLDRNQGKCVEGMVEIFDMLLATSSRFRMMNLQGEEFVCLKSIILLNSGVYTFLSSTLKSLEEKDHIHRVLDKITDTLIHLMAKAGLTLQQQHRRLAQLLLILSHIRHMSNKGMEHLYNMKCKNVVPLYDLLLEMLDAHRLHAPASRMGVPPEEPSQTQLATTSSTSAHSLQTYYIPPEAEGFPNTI

## CCCCCC(c1cccc(O)c1)C(CCCCC)c1cccc(O)c1 (centres undefined)
[1]
  Effect: 34.2
[2]
  inhibition: 5%
[3]
  Ka: 3.3e+06 M⁻¹
[4]
  inhibition: 14%
[5]
  inhibition: 15%
[6]
  Effect: 34.6
[7]
  Effect: 39.5
[8]
  Effect: 10.5

## CC(C)CC(c1cccc(O)c1)C(CC(C)C)c1cccc(O)c1 (centres undefined)
[9]
  Effect: 10
[10]
  Activity: inactive
[11]
  inhibition: 22%
[12]
  Activity: inactive
[13]
  Effect: 33.2
[14]
  Activity: Weak activity
[15]
  inhibition: 28%
[16]
  inhibition: 18%
[17]
  Effect: 38.1
[18]
  Effect: 14.5
[19]
  Effect: 31.5
[20]
  Effect: 31.3
[21]
  inhibition: 27%
[22]
  Activity: inactive
[3]
  Ka: 110000 M⁻¹
[23]
  Effect: 11.8
[24]
  Activity: Weak activity
[25]
  Effect: 19
[26]
  inhibition: 4%
[8]
  Effect: 11.4
[27]
  Effect: 34.1
[28]
  Effect: 31.7
[29]
  Activity: inactive
[30]
  Effect: 32.6

## CC/C(=C(\c1ccccc1)c1ccc(OCCN(C)C)cc1)c1ccccc1 [TAMOXIFEN]
[31]
  T/C: 87%
[32]
  T/C: 75%
[33]
  Cell number: 32900
[34]
  Cell number: 34600
[35]
  T/C: 79%
[36]
  Cell number: 38000

## C[C@]12CC[C@@H]3c4ccc(O)cc4CC[C@H]3[C@@H]1CCC2=O
[37]
  Activity: Active
